Laboratory results from ChEMBL document CHEMBL1139690, “Comparison between two classes of selective EP(3) antagonists and their biological activities” (Bioorg Med Chem Lett, 2006).

What was measured:
[1] = target: Prostaglandin E2 receptor EP2 subtype (Homo sapiens, UniProt P43116); test: Binding affinity to EP2 receptor
[2] = target: T1, Prostaglandin E2 receptor EP3 subtype (Homo sapiens, UniProt P43115); test: Binding affinity to EP3 receptor
T1 sequence (P43115 whole entry): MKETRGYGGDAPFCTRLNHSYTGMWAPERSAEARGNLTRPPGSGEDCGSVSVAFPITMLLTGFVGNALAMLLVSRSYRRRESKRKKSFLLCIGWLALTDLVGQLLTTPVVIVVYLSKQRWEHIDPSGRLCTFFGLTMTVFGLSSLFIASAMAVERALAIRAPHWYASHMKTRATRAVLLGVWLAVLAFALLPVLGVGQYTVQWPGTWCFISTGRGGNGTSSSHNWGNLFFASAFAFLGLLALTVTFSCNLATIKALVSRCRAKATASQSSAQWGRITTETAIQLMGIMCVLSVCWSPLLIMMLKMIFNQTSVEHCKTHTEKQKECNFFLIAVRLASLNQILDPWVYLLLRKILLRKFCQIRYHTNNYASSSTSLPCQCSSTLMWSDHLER

[3] = target: T2, Prostaglandin E2 receptor EP1 subtype (Homo sapiens, UniProt P34995); test: Binding affinity to EP1 receptor
T2 sequence (P34995 whole entry): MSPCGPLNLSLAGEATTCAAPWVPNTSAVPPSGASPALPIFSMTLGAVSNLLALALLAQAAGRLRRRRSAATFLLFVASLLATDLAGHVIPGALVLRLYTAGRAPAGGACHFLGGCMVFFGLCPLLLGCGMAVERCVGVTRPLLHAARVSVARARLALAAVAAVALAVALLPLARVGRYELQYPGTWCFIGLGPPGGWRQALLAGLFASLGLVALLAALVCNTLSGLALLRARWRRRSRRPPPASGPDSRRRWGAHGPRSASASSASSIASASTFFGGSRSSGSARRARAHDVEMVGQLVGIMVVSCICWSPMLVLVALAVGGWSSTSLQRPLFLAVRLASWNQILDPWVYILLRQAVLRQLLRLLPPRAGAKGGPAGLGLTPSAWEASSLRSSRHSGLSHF

[4] = target: Prostaglandin E2 receptor EP4 subtype (Homo sapiens, UniProt P35408); test: Binding affinity to EP4 receptor
Sequence of Prostaglandin E2 receptor EP4 subtype (P35408 whole entry): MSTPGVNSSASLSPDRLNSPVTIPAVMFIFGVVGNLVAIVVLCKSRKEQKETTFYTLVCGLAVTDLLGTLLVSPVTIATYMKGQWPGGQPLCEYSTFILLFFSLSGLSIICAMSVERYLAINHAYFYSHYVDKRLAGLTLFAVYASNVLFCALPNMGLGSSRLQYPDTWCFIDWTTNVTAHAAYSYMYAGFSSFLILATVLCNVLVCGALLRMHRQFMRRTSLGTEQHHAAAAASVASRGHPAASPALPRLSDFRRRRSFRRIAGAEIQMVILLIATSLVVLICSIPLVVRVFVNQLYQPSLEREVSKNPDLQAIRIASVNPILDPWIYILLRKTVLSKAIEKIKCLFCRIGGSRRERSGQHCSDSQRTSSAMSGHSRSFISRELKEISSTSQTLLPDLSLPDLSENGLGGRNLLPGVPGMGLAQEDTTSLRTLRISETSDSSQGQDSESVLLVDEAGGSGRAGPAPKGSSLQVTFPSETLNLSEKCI

[5] = target: T1, Prostaglandin E2 receptor EP3 subtype; test: Binding affinity to EP3 receptor in presence of HSA
Rattus norvegicus [6] = test: Effect on carrageenan-induced paw hyperalgesia in po dosed rat; type: functional
Thromboxane A2 receptor = target: T3, Thromboxane A2 receptor (Homo sapiens, UniProt P21731); test: Binding affinity to TP receptor
T3 sequence (P21731 whole entry): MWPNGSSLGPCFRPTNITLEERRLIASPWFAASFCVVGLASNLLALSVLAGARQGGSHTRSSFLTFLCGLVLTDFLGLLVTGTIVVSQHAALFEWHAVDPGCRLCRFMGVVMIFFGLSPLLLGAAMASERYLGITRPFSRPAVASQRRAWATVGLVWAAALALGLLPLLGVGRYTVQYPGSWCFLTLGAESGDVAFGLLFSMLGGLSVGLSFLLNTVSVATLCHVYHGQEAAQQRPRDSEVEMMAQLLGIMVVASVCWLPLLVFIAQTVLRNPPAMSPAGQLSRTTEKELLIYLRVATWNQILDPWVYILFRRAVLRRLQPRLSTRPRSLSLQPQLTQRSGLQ

Rattus norvegicus [7] = test: Concentration in carrageenan-induced hyperalgesic rat at 10 mg/kg, po, 1 hr postdose; type: functional
Summary of the method: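 Young 100 g rats from the hyperalgesia model given 10 mg/kg po in 0.5% methocel as sodium salts; plasma concentration measured 1 h post-dosing, at the time hyperalgesia was assessed.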

Prostacyclin receptor = Prostacyclin receptor (Homo sapiens, UniProt P43119); test: Binding affinity to IP receptor
Sequence of Prostacyclin receptor (P43119 whole entry): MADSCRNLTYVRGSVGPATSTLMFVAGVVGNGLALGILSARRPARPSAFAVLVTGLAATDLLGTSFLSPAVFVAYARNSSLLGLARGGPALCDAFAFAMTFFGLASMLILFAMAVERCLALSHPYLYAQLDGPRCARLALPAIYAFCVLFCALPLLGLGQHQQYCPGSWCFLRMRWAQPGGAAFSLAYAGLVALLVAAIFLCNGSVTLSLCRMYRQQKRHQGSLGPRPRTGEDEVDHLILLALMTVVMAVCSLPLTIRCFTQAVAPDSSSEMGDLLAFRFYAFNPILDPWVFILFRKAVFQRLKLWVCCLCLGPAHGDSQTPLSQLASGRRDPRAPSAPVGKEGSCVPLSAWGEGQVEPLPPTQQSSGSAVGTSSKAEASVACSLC

[8] = target: T4, Prostaglandin D2 receptor (Homo sapiens, UniProt Q13258); test: Binding affinity to DP receptor
T4 sequence (Q13258 whole entry): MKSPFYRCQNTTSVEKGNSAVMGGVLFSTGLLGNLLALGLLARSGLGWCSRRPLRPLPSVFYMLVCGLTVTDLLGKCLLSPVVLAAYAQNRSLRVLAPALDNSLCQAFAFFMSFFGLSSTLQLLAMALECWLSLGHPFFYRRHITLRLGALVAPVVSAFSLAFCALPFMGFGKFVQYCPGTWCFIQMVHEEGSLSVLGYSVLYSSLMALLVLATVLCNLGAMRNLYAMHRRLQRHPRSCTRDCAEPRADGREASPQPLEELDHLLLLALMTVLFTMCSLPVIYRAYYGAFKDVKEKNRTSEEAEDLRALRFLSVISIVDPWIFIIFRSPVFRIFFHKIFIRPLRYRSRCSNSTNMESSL

[9] = target: Prostaglandin F2-alpha receptor (Homo sapiens, UniProt P43088); test: Binding affinity to FP receptor
Sequence of Prostaglandin F2-alpha receptor (P43088 whole entry): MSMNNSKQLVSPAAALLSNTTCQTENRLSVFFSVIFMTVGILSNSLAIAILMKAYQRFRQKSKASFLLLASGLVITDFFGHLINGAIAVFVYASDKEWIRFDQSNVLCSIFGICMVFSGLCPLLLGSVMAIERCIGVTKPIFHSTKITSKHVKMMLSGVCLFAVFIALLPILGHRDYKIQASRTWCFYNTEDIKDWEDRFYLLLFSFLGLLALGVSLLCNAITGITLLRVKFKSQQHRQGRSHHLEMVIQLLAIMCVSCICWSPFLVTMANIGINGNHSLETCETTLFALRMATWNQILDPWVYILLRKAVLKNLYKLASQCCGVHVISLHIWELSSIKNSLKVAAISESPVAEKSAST

[10] = target: T5, Prostaglandin E2 receptor EP3 subtype (Homo sapiens) (UniProt P43115); test: Antagonistic activity at EP3 receptor assessed as inhibition of cAMP production in HEK EBNA cells; type: functional, cell-based; conditions: HEK293-EBNA, filed as antagonist
T5 sequence (whole entry): T1 sequence (P43115 whole entry)

[11] = Half life in Sprague-Dawley rat at 10 mg/kg, po and 5 mg/kg, iv; type: ADME, organism-based; conditions: in vivo
[12] = Clearance in Sprague-Dawley rat at 10 mg/kg, po and 5 mg/kg, iv; type: ADME, organism-based; conditions: in vivo
[13] = Bioavailability in Sprague-Dawley rat at 10 mg/kg, po and 5 mg/kg, iv; type: ADME, organism-based; conditions: in vivo
[14] = Stability in rat hepatocytes after 3 hrs; type: ADME, cell-based, Hepatocyte; conditions: read-out: Stability
Summary of the method: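 Incubation with rat hepatocytes for 3 h; percentage of parent compound recovered intact.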

[15] = Cmax in Sprague-Dawley rat at 10 mg/kg, po and 5 mg/kg, iv after 30 mins; type: ADME, organism-based; conditions: in vivo
Rattus norvegicus [16] = test: Antiinflammatory activity against carrageenan-induced paw edema in po dosed rat; type: functional

Sequence of Prostaglandin E2 receptor EP2 subtype (P43116 whole entry): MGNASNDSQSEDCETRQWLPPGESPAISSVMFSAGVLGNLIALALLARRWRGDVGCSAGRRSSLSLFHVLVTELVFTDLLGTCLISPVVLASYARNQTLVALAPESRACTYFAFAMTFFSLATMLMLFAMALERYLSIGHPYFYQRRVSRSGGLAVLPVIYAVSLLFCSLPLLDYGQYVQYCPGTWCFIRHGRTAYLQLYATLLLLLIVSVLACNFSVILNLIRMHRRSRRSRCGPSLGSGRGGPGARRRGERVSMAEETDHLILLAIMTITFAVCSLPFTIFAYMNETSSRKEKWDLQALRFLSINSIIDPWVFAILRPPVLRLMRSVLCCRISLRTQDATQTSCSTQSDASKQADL

Ki [1] | Ki [2] | Ki [3] | Ki [4] | Compound | also measured
750 nM (antagonist) | 8 nM (antagonist) | > 20000 nM | 610 nM (antagonist) | COc1cc(/C=C/Cc2ccccc2/C=C/C(=O)O)ccc1OCc1ccccc1 | 
6500 nM (antagonist) | 2.4 nM (antagonist) | 2600 nM (antagonist) | 1000 nM (antagonist) | COc1ccc(/C=C/Cc2ccccc2/C=C/C(=O)NS(=O)(=O)c2cccs2)cc1 | 
2100 nM (antagonist) | 10 nM (antagonist) | 2300 nM (antagonist) | 960 nM (antagonist) | Cc1ccc(OCc2ccccc2)c(/C=C/Cc2ccccc2/C=C/C(=O)NS(=O)(=O)c2cccs2)c1 | 
860 nM (antagonist) | 9 nM (antagonist) | 19000 nM | 2000 nM (antagonist) | Cc1ccc(OCc2ccccc2)c(/C=C/Cc2ccccc2/C=C/C(=O)O)c1 | Kb [10]: 32 nM; half-life [11]: 2 h; clearance [12]: 10 mL/min; bioavailability [13]: 97%; ED50 (Rattus norvegicus [6]): 20 mg/kg; Ki (Thromboxane A2 receptor): > 500 nM; Activity (Rattus norvegicus [7]): 1.2 µM; Ki (Prostacyclin receptor): > 500 nM; Ki [8]: > 500 nM; Ki [9]: > 500 nM; remaining at 3 h [14]: 8%; Cmax [15]: 22 µM; ED50 (Rattus norvegicus [16]): 0.9 mg/kg
1400 nM (antagonist) | 100 nM (antagonist) | > 100000 nM | 4400 nM (antagonist) | O=C(O)/C=C/c1ccccc1C/C=C/c1ccccc1 | 
8000 nM (antagonist) | 5 nM (antagonist) | 8500 nM (antagonist) | 1500 nM (antagonist) | O=C(/C=C/c1ccccc1C/C=C/c1ccccc1)NS(=O)(=O)c1cccs1 | 

The next lines start with the molecule.

Compound | Ki [1] | Ki [2] | Ki [3] | Ki [4] | also measured
O=C(O)/C=C/c1ccccc1Cc1ccc2ccccc2c1 |  | 47 nM (antagonist) | > 100000 nM | 13000 nM | Ki [5]: 400 nM (antagonist); ED50 (Rattus norvegicus [6]): 30 mg/kg; Ki (Thromboxane A2 receptor): > 500 nM; Activity (Rattus norvegicus [7]): 5.4 µM; Ki (Prostacyclin receptor): > 500 nM; Ki [8]: > 500 nM; Ki [9]: > 500 nM
Cc1ccc(OCc2ccccc2)c(CCCc2ccccc2CCC(=O)O)c1 | 940 nM (antagonist) | 65 nM (antagonist) | 23000 nM | 440 nM (antagonist) | 
COc1cc(C/C=C/c2ccccc2/C=C/C(=O)NS(=O)(=O)c2cccs2)ccc1OCc1ccccc1 | 8700 nM (antagonist) | 1.6 nM (antagonist) | 1500 nM (antagonist) | 840 nM (antagonist) | 
Cc1ccc(OCc2ccccc2)c(C/C=C/c2ccccc2/C=C/C(=O)NS(=O)(=O)c2cccs2)c1 | 2100 nM (antagonist) | 10 nM (antagonist) | 2300 nM (antagonist) | 960 nM (antagonist) | 
